TAAR1 agonist: human TAAR1 agonists, primary screen, Fluo-8 calcium fluorescence, CHO RD-HGA16 cells; vehicle wells 0%, saturating PEA agonist 100%; 360,000 tested, 0.99% active; Trace amine-associated receptor 1 (Homo sapiens), Q96RJ0; activation, % at 3 µM;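 active = activation above the mean activation of all test compounds in the run plus 3 SD, cut at about 38% in these data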
Target sequence (Q96RJ0 whole entry, looked up): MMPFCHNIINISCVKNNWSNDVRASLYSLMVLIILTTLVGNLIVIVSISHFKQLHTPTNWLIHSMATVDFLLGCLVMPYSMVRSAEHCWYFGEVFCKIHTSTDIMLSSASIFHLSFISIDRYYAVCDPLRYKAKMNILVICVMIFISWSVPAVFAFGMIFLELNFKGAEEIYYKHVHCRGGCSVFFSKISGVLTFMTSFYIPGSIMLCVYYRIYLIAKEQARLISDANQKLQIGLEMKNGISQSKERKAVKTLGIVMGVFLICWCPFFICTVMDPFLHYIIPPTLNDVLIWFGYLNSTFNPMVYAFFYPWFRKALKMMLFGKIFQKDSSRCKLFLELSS
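Test system: RD-HGA16 (CHO) cells co-expressing Gα16 and hTAAR1 | Doses: Single dose, 3 µM | Schedule: 17-24 h seeding, 75 min 37 °C dye, 30 min RT | Evaluation: % activation from peak over basal fluorescence ratio, DMSO-to-PEA scaled | Technique: Kinetic Fluo-8 calcium fluorescence | Benchmarks: Low control DMSO, high control PEA (EC100)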
GPR7 antagonist: GPR7 receptor antagonists, primary screen, cell-based, fluorescence, single concentration. 290,000 tested, 1.1% active. GPR7-expressing cells, fluorescence antagonist assay. Neuropeptides B/W receptor type 1 (Homo sapiens), P48145. AID 1861, 2009. inhibition, % at 4.4 µM; in the data active = inhibition above about 16%, passing the limit was not always enough;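 also: cells stimulated with the agonist NPW; 0% = agonist with vehicle and 100% = vehicle without agonist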
Target sequence (P48145 whole entry, looked up): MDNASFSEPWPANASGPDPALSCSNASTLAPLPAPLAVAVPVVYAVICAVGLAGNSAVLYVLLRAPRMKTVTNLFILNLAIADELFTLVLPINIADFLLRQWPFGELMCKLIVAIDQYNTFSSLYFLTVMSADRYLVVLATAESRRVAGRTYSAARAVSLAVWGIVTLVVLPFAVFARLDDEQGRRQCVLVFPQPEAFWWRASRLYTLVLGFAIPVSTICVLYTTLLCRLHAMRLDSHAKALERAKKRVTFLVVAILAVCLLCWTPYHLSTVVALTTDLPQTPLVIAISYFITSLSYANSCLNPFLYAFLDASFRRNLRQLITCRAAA
OX1R antag-1: OX1R (HCRTR1) antagonists, primary screen, fluorescence, CHO/OX1R cells, Fluo-8 calcium, orexin A | Fluo-8 calcium fluorescence | inhibition, % at 5 µM | 330,000 tested, 0.43% active;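 active = inhibition above its plate's threshold, mean inhibition of all tested compounds on the plate plus 3 SD, cut at about 37% in these data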;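 also: 0% = orexin A challenge wells and 100% = SB-334867-A antagonist wells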
OX1R antag-2: antagonists of human orexin 1 receptor (OX1R); Orexin/Hypocretin receptor type 1 (Homo sapiens), O43613; OX1R-expressing cells, FRET antagonist read-out; inhibition, % at 6.6 µM; 330,000 tested, 1.8% active; AID 485270, 2010; in the data active = inhibition mostly above about 38%, no sharp cut-off; inactive = mostly below about 40%;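 also: 0% = agonist challenge alone and 100% = reference antagonist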
CHO parental Ca: ATP-evoked calcium signal inhibitors, parental CHO, primary screen, counter-screen for OX1R antagonist project, cell-based, fluorescence, Fluo-8 calcium dye; parental CHO-K1, ATP-induced calcium, Fluo-8 fluorescence; inhibition, % at 5.6 µM; 330,000 tested, 0.63% active; AID 463079, 2010;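 active = inhibition above that plate's mean sample inhibition plus 3 SD, cut at about 26% in these data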;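 also: 0% = ATP-challenged DMSO wells and 100% = DMSO wells without ATP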
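Test system: untransfected parental CHO cell line. Compound: one dose, 5.6 µM nominal. Detection: intracellular calcium via Fluo-8 no-wash fluorescent dye. Measure: % inhibition. Benchmarks: ATP-challenged DMSO wells low, unchallenged DMSO wells high.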
TAAR1 antag: human TAAR1 antagonists, primary screen, Fluo-8 calcium fluorescence, CHO RD-HGA16 cells. antagonist. Trace amine-associated receptor 1 (Homo sapiens), Q96RJ0. inhibition, % at 3 µM. 360,000 tested, 1.5% active. AID 624466, 2012;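 active = inhibition above a per-plate cutoff, the mean inhibition of test compounds on that plate plus 3 SD, cut at about 49% in these data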;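 also: 0% = DMSO plus EC80 beta-PEA response and 100% = DMSO alone without agonist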
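Test system – hTAAR1-expressing CHO RD-HGA16 cells, Gα16-coupled · Also added – β-PEA at EC80 concentration, post-compound challenge · Compound – 3 µM, single point · Incubation – dye loading 75 min at 37 °C, then 30 min room temperature · Measured by – Fluo-8 intracellular calcium dye fluorescence, real-time kinetic reads · Benchmarks – vehicle and agonist controls · Replicates – singlicate, one well per test compound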
nonsel antag count: nonselective antagonists in TAAR1 counter-screen cells, counter-screen for hTAAR1 antagonist project, cell-based, fluorescence, calcium; shares compounds with TAAR1 antag; counterscreen cell line, antagonist mode; inhibition, % at 3 µM; 2,400 tested, 77% active; AID 651780, 2012; in the data active = inhibition above about 22%;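 also: CHO-Ga16 host cells stimulated with ATP at an EC80 level; 0% = agonist EC80 plus vehicle and 100% = vehicle without agonist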
TAAR1 ant conf: human TAAR1 antagonists, retest of hits, confirmation, cell-based, fluorescence; shares compounds with TAAR1 antag; TAAR1-expressing cells, fluorescence antagonist read-out; inhibition, % at 3 µM; 2,400 tested, 40% active; in the data active = inhibition above about 49%;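 also: CHO-Ga16 host cells challenged with agonist PEA near its EC80; 0% = agonist at EC80 plus vehicle and 100% = vehicle with no agonist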
Ga16 ag counter: calcium activation in Ga16-expressing cells, counter-screen for TAAR1 antagonist project, cell-based, fluorescence. agonist counterscreen. 2,400 tested, 18% active. activation, % at 3 µM. AID 651953, 2012. shares compounds with TAAR1 antag; in the data active = activation above about 12%;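 also: 0% = vehicle wells and 100% = saturating stimulus response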
TAAR1 ag counter: TAAR1 activation by candidate antagonists – cell-based, fluorescence, counter-screen for TAAR1 antagonist project; shares compounds with TAAR1 antag; hTAAR1 cell line, agonist mode; activation, % at 3 µM; 2,400 tested, 2% active; AID 651955, 2012; in the data active = activation above about 37%;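 also: CHO cells stably expressing TAAR1 with calcium dye readout; 0% = DMSO vehicle and 100% = full agonist response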
An asterisk follows results filed as active; x = no result shown. Only some compounds are listed: those with a hit (about 4.6% of all), similar ones and a draw of the others.

SMILES	TAAR1 agonist	GPR7 antagonist	OX1R antag-1	OX1R antag-2	CHO parental Ca	TAAR1 antag	nonsel antag count	TAAR1 ant conf	Ga16 ag counter	TAAR1 ag counter
O=C(NCc1cccc(Br)c1)c1cc(-c2ccccc2)nn1CC1CC(c2cccnc2)=NO1 (centres undefined)	16	x	-19	14	-17	56*	21*	29	4	1
C/C(=N\Nc1nc2ccccc2s1)c1ccc(Br)s1	4	0	-7	36	-10	5	x	x	x	x
O=C(NC1CCCC1)C1c2ccccc2OCC(=O)N1Cc1cccnc1 (centres undefined)	8	x	x	x	x	-32	x	x	x	x
COc1ccc(/C=N\NC(=O)c2cc3c(ccc4ccccc43)o2)cc1O	10	12	x	x	x	57*	40*	55*	13*	12
COc1ccc(NC(=O)c2ccc(-c3ccc(F)cc3)o2)cc1OC	12	x	x	x	x	35	x	x	x	x
Brc1ccccc1-c1nc2c3ccccc3ncn2n1	9	x	-17	21	-30	53*	13	14	10	15
COc1ccc(-c2c(C#N)c(N)nc3c2CCc2ccccc2-3)cc1OC	23	2	-6	3	-10	60*	31*	52*	9	24
O=C(Nc1nc(-c2ccc(F)c(F)c2)cs1)c1ccc(OCC2CCCO2)cc1 (centres undefined)	7	-10	-26	20	-22	54*	33*	35	9	4
COC(=O)c1cc2c(c3c4cc(C)ccc4n(S(=O)(=O)c4ccc(OC)cc4)c13)C(=O)N(Cc1ccccc1OC)C2	0	x	x	x	x	-15	x	x	x	x
Cc1nn(C)cc1C(C(=O)NC1CCCCC1)N(C(=O)Cc1cccs1)c1ccc(Cl)cc1 (centres undefined)	29	-12	-20	14	-14	61*	30*	53*	13*	23
Cc1cc(C)c(NC(=O)CNC(=O)COC(=O)Cc2cccs2)c(C)c1	4	x	-13	12	1	-18	x	x	x	x
Cc1ccc2c(CN3CCN(Cc4ccc5c(c4)OCO5)CC3)cc(=O)oc2c1C	-1	-17	-18	16	-20	-26	x	x	x	x
O=[N+]([O-])c1ccc(N/N=C/c2c[nH]c3ccccc23)cc1	25	22	45	11	47*	89*	36*	63*	18*	9
COC1CCCN(C(=O)c2cccc(OC3CCN(S(=O)(=O)N(C)C)CC3)c2)C1 (centres undefined)	7	-11	-24	12	-3	-22	x	x	x	x
O=C(NCc1cccnc1)c1csc([C@@H]2C[C@H](O)[C@@H](CO)O2)n1	2	x	x	x	x	-18	x	x	x	x
COc1cc(NC(=O)c2csc(-c3ccncc3)n2)cc(C(=O)Nc2cccc(C(F)(F)F)c2)c1	9	x	-21	27	-17	74*	35*	55*	6	5
O=C(CN1C(=O)NC2(CCCC2)C1=O)Nc1nc(-c2ccc(F)cc2)cs1	24	-3	-34	31	-33	51*	23*	33	10	17
COc1ccc([C@H]2CC(=O)C=C(c3cccc(C(C)C)c3)C2)cc1	9	x	-12	2	-14	50*	13	18	5	9
Cc1oc2cc(O)cc(C)c2c(=O)c1-c1cnn(-c2ccccc2)c1	4	-1	-7	58	-8	58*	33*	45	8	4
OC(CNCc1ccc(Cl)cc1)COc1ccccc1 (centres undefined)	27	8	-24	9	-14	-3	x	x	x	x
COc1cccc(CN2C(=O)[C@H]3Cc4c([nH]c5ccccc45)C(C)(C)N3C2=O)c1	17	x	-26	12	-9	61*	25*	42	9	10
CCOC(=O)C1=C[C@@H](CC)N(S(=O)(=O)c2ccc([N+](=O)[O-])cc2)[C@H]1c1ccccc1	0	x	x	x	x	72*	30*	38	2	4
Cc1cccc2c(Cl)cc(=O)[nH]c12	7	-14	x	x	x	-6	x	x	x	x
O=C(Cc1cccs1)Nc1cccc(-c2nc3cc4ccccc4cc3[nH]2)c1	8	0	10	56	3	74*	34*	44	6	0
COc1ccc(CNCCC(c2ccc(OC(C)C)cc2)C(C)C)cc1OC (centres undefined)	24	19	-34	-1	-14	13	x	x	x	x
SMILES	TAAR1 agonist	GPR7 antagonist	OX1R antag-1	OX1R antag-2	CHO parental Ca	TAAR1 antag	nonsel antag count	TAAR1 ant conf	Ga16 ag counter	TAAR1 ag counter
CCOC(=O)CCCN(c1[nH]c(C)c(C)c1C#N)S(=O)(=O)c1ccc(C)cc1	-1	x	x	x	x	-19	x	x	x	x
O=C1NC[C@H](c2ccccc2)OC(=O)[C@H](Cc2ccc(F)cc2)C/C=C\C[C@@H]1CC(=O)N(CCO)Cc1ccccc1	32	x	18	33	-21	77*	32*	47	9	7
CCC(=O)c1ccc(OCC(=O)OCC(=O)Nc2ccc(C)c(S(=O)(=O)N3CCCCC3)c2)cc1	28	x	25	5	0	67*	56*	57*	17*	15
O=C(Cc1ccccc1F)Nc1nc(-c2ccc(F)c(F)c2)cs1	11	2	-10	35	-4	68*	24*	50*	11	14
COc1ccc(-c2c(C#Cc3ccsc3)c3cc(-c4ccc5[nH]ccc5c4)ccc3n2C)cc1	1	x	13	7	10	14	x	x	x	x
COc1ccccc1-c1nnc(NC(=O)c2ccc(S(=O)(=O)N(C)C)cc2)o1	10	14	-2	1	-3	-10	x	x	x	x

Screening data as filed in PubChem BioAssay.
